According to ChEMBL document CHEMBL4359813, “Synthesis and antimycobacterial activity of imidazo[1,2-b][1,2,4,5]tetrazines” (2019):
In brackets after ≈: the same amount, converted by molar mass. Activity calls are given as the source filed them. No cut-off for these calls is given here.

Columns and labels:
[1] = test system: Mycolicibacterium smegmatis; experiment: Antimycobacterial activity against Mycobacterium smegmatis atR2 assessed as decrease in drug resistance development at 15 ug/disc after 2 to 3 days by paper disc method; format: functional, organism-based
Method in brief: (§1)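 Mutant M. smegmatis strains were grown in Middlebrook 7H9/OADC/Tween/glycerol to OD600 1.2. Cultures were diluted 1:9:10 (culture:water:M290) and overlaid on M290 agar. Commercial or impregnated paper discs were applied and plates incubated 2–3 days at 37 °C. Inhibition halos were measured to 1 mm, run in triplicate, mean ± SD.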

[2] = test system: Mycolicibacterium smegmatis; experiment: Antimycobacterial activity against Mycobacterium smegmatis atR14 assessed as decrease in drug resistance development at 15 ug/disc after 2 to 3 days by paper disc method; format: functional, organism-based; method in brief: as §1
[3] = test system: Mycolicibacterium smegmatis; experiment: Antimycobacterial activity against Mycobacterium smegmatis atR8 assessed as decrease in drug resistance development at 15 ug/disc after 2 to 3 days by paper disc method; format: functional, organism-based
Method in brief: (§2)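 Drug-resistant M. smegmatis mc2 155 mutants, isolated on M290 agar with 3.5-4× MIC of compound and resistance re-confirmed, grown in Middlebrook 7H9 (OADC, 0.1% Tween-80, 0.4% glycerol) to OD600 1.2. Diluted 1:9:10 culture:water:M290 and poured as top layer on M290 agar. Impregnated paper discs applied; 37 °C for 2–3 days. Halos measured to nearest 1 mm; triplicates, mean ± SD versus control strain.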

[4] = test system: Mycolicibacterium smegmatis; experiment: Antimycobacterial activity against Mycobacterium smegmatis atR11 assessed as decrease in drug resistance development at 15 ug/disc after 2 to 3 days by paper disc method; format: functional, organism-based; method in brief: as §1
[5] = test system: Mycolicibacterium smegmatis; experiment: Antimycobacterial activity against Mycobacterium smegmatis atR9 assessed as decrease in drug resistance development at 15 ug/disc after 2 to 3 days by paper disc method; format: functional, organism-based; method in brief: as §2
[6] = test system: Mycolicibacterium smegmatis; experiment: Antimycobacterial activity against Mycobacterium smegmatis atR1 assessed as decrease in drug resistance development at 15 ug/disc after 2 to 3 days by paper disc method; format: functional, organism-based; method in brief: as §1
[7] = test system: Mycolicibacterium smegmatis; experiment: Antimycobacterial activity against Mycobacterium smegmatis atR10 in liquid medium after 48 hrs by two-fold serial dilution method; format: functional; conditions: atR10, 48 h
Method in brief: (§3)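 M. smegmatis resistant mutants were isolated on M290 agar containing 3.5-4× MIC of the test compound at 30°C and resistance was reconfirmed. MIC was then run in Lemco-Tw broth (Tween-80 0.05%). An overnight culture was diluted 1:200, and two-fold serial dilutions in DMSO were added. Plates were incubated at 37°C and 250 rpm for 48 h. MIC was read as the lowest concentration with no visible growth.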

[8] = test system: Mycolicibacterium smegmatis; experiment: Antimycobacterial activity against Mycobacterium smegmatis atR33 assessed as decrease in drug resistance development at 100 nmol/disc after 2 to 3 days by paper disc method; format: functional, organism-based; method in brief: as §1
[9] = test system: Mycolicibacterium smegmatis; experiment: Antimycobacterial activity against Mycobacterium smegmatis atR11 in liquid medium after 48 hrs by two-fold serial dilution method; format: functional; conditions: atR11, 48 h; method in brief: as §3
[10] = test system: Mycolicibacterium smegmatis; experiment: Antimycobacterial activity against Mycobacterium smegmatis atR2 assessed as decrease in drug resistance development at 100 nmol/disc after 2 to 3 days by paper disc method; format: functional, organism-based; method in brief: as §1
[11] = test system: Mycolicibacterium smegmatis; experiment: Antimycobacterial activity against Mycobacterium smegmatis atR8 in liquid medium after 48 hrs by two-fold serial dilution method; format: functional; conditions: atR8, 48 h; method in brief: as §3
[12] = test system: Mycolicibacterium smegmatis; experiment: Antimycobacterial activity against Mycobacterium smegmatis atR37 assessed as decrease in drug resistance development at 100 nmol/disc after 2 to 3 days by paper disc method; format: functional, organism-based; method in brief: as §2
[13] = test system: Mycolicibacterium smegmatis; experiment: Antimycobacterial activity against Mycobacterium smegmatis atR10 assessed as decrease in drug resistance development at 100 nmol/disc after 2 to 3 days by paper disc method; format: functional, organism-based; method in brief: as §1
[14] = test system: Mycolicibacterium smegmatis; experiment: Antimycobacterial activity against Mycobacterium smegmatis atR17 in liquid medium after 48 hrs by two-fold serial dilution method; format: functional; conditions: atR17, 48 h; method in brief: as §3
[15] = test system: Mycolicibacterium smegmatis; experiment: Antimycobacterial activity against Mycobacterium smegmatis atR40 in liquid medium after 48 hrs by two-fold serial dilution method; format: functional; conditions: atR40, 48 h; method in brief: as §3
[16] = test system: Mycolicibacterium smegmatis; experiment: Antimycobacterial activity against Mycobacterium smegmatis atR1 assessed as decrease in drug resistance development at 100 nmol/disc after 2 to 3 days by paper disc method; format: functional, organism-based; method in brief: as §1
[17] = test system: Mycolicibacterium smegmatis MC2 155; experiment: Inhibition of STPK in Mycobacterium smegmatis MC2 155 expressing aminoglycoside phophotransferase-8 assessed as growth inhibition at 50 nmol/disk after 18 hrs in presence of kanamycin by paper disk method
[18] = test system: Mycolicibacterium smegmatis; experiment: Antimycobacterial activity against Mycobacterium smegmatis atR19 in liquid medium after 48 hrs by two-fold serial dilution method; format: functional; conditions: atR19, 48 h; method in brief: as §3
[19] = test system: Mycolicibacterium smegmatis; experiment: Antimycobacterial activity against Mycobacterium smegmatis atR17 assessed as decrease in drug resistance development at 100 nmol/disc after 2 to 3 days by paper disc method; format: functional, organism-based; method in brief: as §1
[20] = test system: Mycolicibacterium smegmatis; experiment: Antimycobacterial activity against Mycobacterium smegmatis atR19 assessed as decrease in drug resistance development at 100 nmol/disc after 2 to 3 days by paper disc method; format: functional, organism-based; method in brief: as §1
[21] = test system: Mycolicibacterium smegmatis; experiment: Antimycobacterial activity against Mycobacterium smegmatis atR40 assessed as decrease in drug resistance development at 100 nmol/disc after 2 to 3 days by paper disc method; format: functional, organism-based; method in brief: as §2
[22] = test system: Mycolicibacterium smegmatis; experiment: Antimycobacterial activity against Mycobacterium smegmatis MC2 155 in liquid medium after 48 hrs by two-fold serial dilution method; format: functional; conditions: MC2 155, 48 h
Method in brief: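 M. smegmatis mc2 155 grown overnight in Lemco-Tw broth, diluted 1:200 in fresh broth. […] Top wells could carry 4% DMSO. Incubated 48 h at 37 °C with shaking at 250 rpm. MIC is the lowest concentration with no visible growth.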

[23] = test system: Mycolicibacterium smegmatis; experiment: Antimycobacterial activity against Mycobacterium smegmatis atR9 assessed as decrease in drug resistance development at 100 nmol/disc after 2 to 3 days by paper disc method; format: functional, organism-based; method in brief: as §2
[24] = test system: Mycolicibacterium smegmatis; experiment: Antimycobacterial activity against Mycobacterium smegmatis atR37 in liquid medium after 48 hrs by two-fold serial dilution method; format: functional; conditions: atR37, 48 h; method in brief: as §3
[25] = test system: Mycolicibacterium smegmatis; experiment: Antimycobacterial activity against Mycobacterium smegmatis atR8 assessed as decrease in drug resistance development at 100 nmol/disc after 2 to 3 days by paper disc method; format: functional, organism-based; method in brief: as §2
[26] = test system: Mycolicibacterium smegmatis; experiment: Antimycobacterial activity against Mycobacterium smegmatis atR14 assessed as decrease in drug resistance development at 100 nmol/disc after 2 to 3 days by paper disc method; format: functional, organism-based; method in brief: as §1
[27] = test system: Mycolicibacterium smegmatis; experiment: Antimycobacterial activity against Mycobacterium smegmatis atR2 in liquid medium after 48 hrs by two-fold serial dilution method; format: functional; conditions: atR2, 48 h; method in brief: as §3
[28] = test system: Mycobacterium tuberculosis; experiment: Antimycobacterial activity against Mycobacterium tuberculosis H37Rv in liquid medium; format: functional
Method in brief: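 M. tuberculosis H37Rv; MIC determined in liquid medium on the automated Bactec MGIT 960 system.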

[29] = test system: Mycolicibacterium smegmatis; experiment: Antimycobacterial activity against Mycobacterium smegmatis atR1 in liquid medium after 48 hrs by two-fold serial dilution method; format: functional; conditions: atR1, 48 h; method in brief: as §3
[30] = test system: Mycolicibacterium smegmatis; experiment: Antimycobacterial activity against Mycobacterium smegmatis atR9 in liquid medium after 48 hrs by two-fold serial dilution method; format: functional; conditions: atR9, 48 h; method in brief: as §3
[31] = test system: Mycolicibacterium smegmatis; experiment: Antimycobacterial activity against Mycobacterium smegmatis MC2 155 in solid medium by two-fold serial dilution method; format: functional
Method in brief: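 M290 soybean-casein agar plates carried two-fold compound dilutions, 8–64 or 8–128 µg/ml, some with extra 20 or 25 µg/ml plates.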

[32] = test system: Mycolicibacterium smegmatis; experiment: Antimycobacterial activity against Mycobacterium smegmatis atR11 assessed as decrease in drug resistance development at 100 nmol/disc after 2 to 3 days by paper disc method; format: functional, organism-based; method in brief: as §1
[33] = test system: Mycolicibacterium smegmatis; experiment: Antimycobacterial activity against Mycobacterium smegmatis atR33 in liquid medium after 48 hrs by two-fold serial dilution method; format: functional; conditions: atR33, 48 h; method in brief: as §3
[34] = test system: Mycolicibacterium smegmatis; experiment: Antimycobacterial activity against Mycobacterium smegmatis atR14 in liquid medium after 48 hrs by two-fold serial dilution method; format: functional; conditions: atR14, 48 h; method in brief: as §3

CC[C@H]1OC(=O)[C@H](C)[C@@H](O[C@H]2C[C@@](C)(OC)[C@@H](O)[C@H](C)O2)[C@H](C)[C@@H](O[C@@H]2O[C@H](C)C[C@H](N(C)C)[C@H]2O)[C@](C)(O)C[C@@H](C)C(=O)[C@H](C)[C@@H](O)[C@]1(C)O
Activity [1]: inactive | Activity [2]: inactive | Activity [3]: inactive | Activity [4]: inactive | Activity [5]: inactive | Activity [6]: inactive

Cc1cn(-c2nnc3ncc(SC(C)C)n3n2)cn1
MIC [7]: 256 µg/mL (≈ 930 µM) | Activity [8]: inactive | MIC [9]: 256 µg/mL (≈ 930 µM) | Activity [10]: Active | MIC [11]: 256 µg/mL (≈ 930 µM) | Activity [12]: Active | Activity [13]: inactive | MIC [14]: 128 µg/mL (≈ 465 µM) | MIC [15]: 128 µg/mL (≈ 465 µM) | Activity [16]: inactive | inhibition zone (IZ) [17]: 13 mm | MIC [18]: 128 µg/mL (≈ 465 µM) | Activity [19]: inactive | Activity [20]: inactive | Activity [21]: inactive | MIC [22]: 232 µM (≈ 64 µg/mL) | Activity [23]: inactive | MIC [24]: 128 µg/mL (≈ 465 µM) | Activity [25]: inactive | Activity [26]: inactive | MIC [27]: 128 µg/mL (≈ 465 µM) | MIC [28]: 90.8 µM (≈ 25 µg/mL) | MIC [29]: 128 µg/mL (≈ 465 µM) | MIC [30]: 128 µg/mL (≈ 465 µM) | MIC [31]: 90.8 µM (≈ 25 µg/mL) | Activity [32]: inactive | MIC [33]: 128 µg/mL (≈ 465 µM) | MIC [34]: 128 µg/mL (≈ 465 µM)
